An excerpt weighted towards active compounds, which were near 3.8% of everything screened.
KCNQ1 inh: inhibitors of human KCNQ1 channel, primary screen, cell-based, thallium flux, high-throughput. B-score at 10 µM. actives 1.3% (n = 310,000). CHO-K1 KCNQ1, FluxOR thallium flux fluorescence; hits give high values. Potassium voltage-gated channel subfamily KQT member 1 (Homo sapiens), P51787;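 active = compounds whose thallium flux B-score, printed positive for inhibition, exceeds three library SD while starting fluorescence stays within three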;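 note: channel opened by potassium depolarization with thallium stimulus after 20 min compound exposure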
KCNK9 inh: KCNK9 potassium channel inhibitors, primary screen, HEK293 cells, thallium flux; Potassium channel subfamily K member 9 (Homo sapiens), Q9NPC2; FluxOR thallium flux fluorescence; hits give low values; B-score at 10 µM; actives 1.2% (n = 310,000); AID 488922, 2010;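 active = ratio B-score over 3 SD below the library mean, with starting fluorescence within 5 SD of its mean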;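 note: negative B-score means less thallium flux so channel inhibition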
KCNK3 block: human KCNK3 channel inhibitors, primary screen, CHO cells, FluxOR thallium flux, B-score; FluxOR fluorescence; hits give low values; B-score at 10 µM; AID 602410, 2012; actives 0.84% (n = 340,000);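 active = B-score under library mean minus 4 SD, starting fluorescence ratio at most library mean plus 5 SD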;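 note: more negative B-score means stronger inhibition of thallium flux through KCNK3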
hERG protect: hERG rescue from dofetilide block, primary screen, cell-based, CHO-hERG, FluxOR thallium flux, dofetilide IC70 | actives 0.51% (n = 310,000) | dofetilide IC70 present | activation (rescue from dofetilide block), less the hit threshold, % at 10 µM;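 active = activation above the mean of controls blocked by dofetilide plus 5 SD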;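 note: thallium influx through hERG after potassium depolarization seen as dye fluorescence rise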
Target sequence (Q12809 whole entry, looked up): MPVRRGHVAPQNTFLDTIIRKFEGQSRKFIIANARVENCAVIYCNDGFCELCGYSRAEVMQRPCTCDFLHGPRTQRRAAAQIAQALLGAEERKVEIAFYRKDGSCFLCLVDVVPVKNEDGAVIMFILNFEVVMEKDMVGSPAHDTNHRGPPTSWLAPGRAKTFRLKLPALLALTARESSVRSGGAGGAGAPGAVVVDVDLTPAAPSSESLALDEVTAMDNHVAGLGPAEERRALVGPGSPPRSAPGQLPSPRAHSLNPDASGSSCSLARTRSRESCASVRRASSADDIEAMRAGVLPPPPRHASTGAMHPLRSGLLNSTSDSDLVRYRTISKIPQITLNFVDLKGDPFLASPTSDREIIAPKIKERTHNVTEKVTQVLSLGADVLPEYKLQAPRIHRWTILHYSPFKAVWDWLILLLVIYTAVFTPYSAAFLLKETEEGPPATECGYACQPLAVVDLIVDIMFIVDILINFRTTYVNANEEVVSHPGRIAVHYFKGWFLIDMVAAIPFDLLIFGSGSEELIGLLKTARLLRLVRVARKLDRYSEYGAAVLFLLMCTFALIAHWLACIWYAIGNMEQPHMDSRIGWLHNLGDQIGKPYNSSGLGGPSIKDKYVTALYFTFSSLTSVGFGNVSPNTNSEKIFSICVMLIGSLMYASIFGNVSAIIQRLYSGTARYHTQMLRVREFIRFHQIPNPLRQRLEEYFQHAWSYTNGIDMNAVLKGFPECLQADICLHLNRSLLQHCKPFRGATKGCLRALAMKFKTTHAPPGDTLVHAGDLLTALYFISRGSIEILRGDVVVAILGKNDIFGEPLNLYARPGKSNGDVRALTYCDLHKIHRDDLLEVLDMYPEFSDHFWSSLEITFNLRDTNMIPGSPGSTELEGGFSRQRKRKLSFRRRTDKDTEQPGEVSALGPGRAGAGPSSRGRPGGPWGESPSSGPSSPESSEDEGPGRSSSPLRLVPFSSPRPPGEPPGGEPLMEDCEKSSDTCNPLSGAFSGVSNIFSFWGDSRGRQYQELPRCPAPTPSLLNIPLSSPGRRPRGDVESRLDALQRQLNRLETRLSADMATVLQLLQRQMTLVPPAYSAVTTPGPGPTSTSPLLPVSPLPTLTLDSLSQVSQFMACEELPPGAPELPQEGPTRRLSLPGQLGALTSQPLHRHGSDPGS
KCNQ1 pot: potentiators or activators of KCNQ1 channel, primary screen, cell-based, thallium flux, high-throughput. AID 2648, 2010. actives 0.35% (n = 310,000). CHO-K1 KCNQ1, thallium flux FluxOR fluorescence; hits give high values. B-score at 10 µM;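 active = fluorescence ratio B-score, a plate-corrected score, at least three library SD, with initial intensity B-score within 5 SD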
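Assay system: stable KCNQ1 CHO-K1 line; medium: assay buffer, equal DMSO in all wells; timing: 90 min dye loading and 20 min compound exposure, both at room temperature; technique: kinetic FluxOR thallium fluorescence, 10-s 1-Hz baseline, 110-s post-stimulus read; read-out basis: B score of baseline-normalized fluorescence ratio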
Kir21 block: inhibitors of mouse Kir2.1 inward-rectifier potassium channel; Inward rectifier potassium channel 2 (Mus musculus), P35561; HEK293-Kir2.1, FluxOR thallium flux fluorescence; hits give low values; B-score at 10 µM; actives 0.85% (n = 310,000); AID 1672, 2009;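 active = fluorescence ratio B-score at or below minus 3 SD of library scores, with starting-brightness B-score within 2 SD, cut at about -4.2 in these data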;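 note: channel flux triggered by added potassium and thallium sulfate stimulus; B-score of peak minus minimum fluorescence over baseline after thallium stimulus; more negative B-score means stronger Kir2.1 block with less thallium influx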
KCNK9 block conf: KCNK9 potassium channel inhibitors, confirmation, HEK293 cells, thallium flux, duplicate; shares compounds with KCNK9 inh; FluxOR thallium flux fluorescence; inhibition, % at 10 µM; actives 43% (n = 4,900);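 active = thallium signal inhibited by more than 5 SD of the compound-free buffer control wells, on both duplicate plates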;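 note: 0% = assay buffer control wells without compound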
Kir2-1 spec: mouse Kir2.1 channel inhibition, confirmation, selectivity assay for KCNK9 modulator project, cell-based, HEK293, thallium flux. shares compounds with KCNK9 inh. Kir2.1 cells, FluxOR thallium flux fluorescence. inhibition, % at 10 µM. actives 4% (n = 4,900);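 active = thallium signal drop more than 5 SD beyond the mean of the no-compound control wells, seen in both duplicate plates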;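 note: signal is fluorescence rise after thallium addition divided by baseline fluorescence; plate controls were assay buffer only for no effect and full block by chlorpromazine control for full effect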
KCNK9 uninduced: thallium flux in non-induced HEK293 cells, confirmation, counter-screen for KCNK9 inhibitor project, cell-based, second counter screen, non-induced KCNK9-HEK293 | FluxOR thallium flux | actives 40% (n = 4,900) | inhibition, % at 10 µM | shares compounds with KCNK9 inh;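 active = thallium signal drop beyond 5 SD of the untreated control mean, on both duplicate plates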;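 note: plate controls were buffer only IC0 wells for no effect and SID17386958 at its maximal inhibitory level for full effect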
KCNK3 confirm: retest of human KCNK3 channel inhibitors, confirmation, CHO cells, FluxOR thallium flux, triplicate; shares compounds with KCNK3 block; FluxOR fluorescence; 0% buffer, 100% carvedilol maximal block; ratio percent of control, % at 10 µM; actives 99% (n = 2,400); AID 651638, 2012;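 active = ratio percent of control, averaged over triplicates, above buffer control mean plus 5 SD, cut at about 64% in these data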;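 note: ratio is the fluorescence rise from min to max over baseline after thallium stimulus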
KCNK3 uninduced: thallium flux inhibition in non-induced cells, primary screen, counter-screen for KCNK3 inhibitor project, cell-based, non-induced KCNK3 line, FluxOR thallium, triplicate | shares compounds with KCNK3 block | non-induced KCNK3 parental cells; hits give low values | thallium flux ratio (lower = more inhibition) at 10 µM | actives 40% (n = 2,400);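 active = thallium flux ratio, averaged over three wells, more than 5 SD below the buffer control mean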;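 note: host cells are CHO cells without KCNK3 induction; ratio is peak minus trough fluorescence over baseline then normalized to buffer controls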
* = called active by the depositor; i = inactive; / = not tested or not shown.

SMILES	KCNQ1 inh	KCNK9 inh	KCNK3 block	hERG protect	KCNQ1 pot	Kir21 block	KCNK9 block conf	Kir2-1 spec	KCNK9 uninduced	KCNK3 confirm	KCNK3 uninduced
Cc1sc2nc(C3CC3)nc(N3CCN(C(=O)c4ccccc4F)CC3)c2c1C	i	-13*	-12*	-5	i	0.76	i	i	28%*	114*	0.14*
O=C(N/N=C/c1ccc(-c2cccc(C(F)(F)F)c2)o1)c1ccccc1O	i	i	i	-5	i	-1.6	/	/	/	/	/
Cc1nc(NCCc2ccccc2)c2oc3ccccc3c2n1	i	-13*	-10*	-30	i	-0.17	56%*	i	i	131*	0.12*
COc1cc(O)cc2c1[C@@H]1Oc3c(ccc(O)c3CC=C(C)C)[C@@H]1CO2	i	-12*	i	-26	i	-5.2*	54%*	i	i	137*	0.12*
N#CC(c1ccc(F)cc1)c1ccc(C(=O)c2ccc(F)cc2)cc1 (configuration not stated)	i	-9.7*	-10*	-7	i	-1.6	49%*	i	34%*	120*	i
O=C(Oc1ccc(C(=S)N2CCOCC2)cc1Br)c1cc(Cl)ccc1Cl	i	-14*	-9.4*	-8	i	-0.89	48%*	i	35%*	99*	i
O=[N+]([O-])c1cc2c(cc1/C=N/Nc1nc(N3CCCC3)nc(N3CCCC3)n1)OCO2	i	i	i	-4	i	0.37	i	i	i	/	/
O=C(c1ccco1)N1CCCC(N2CCN(c3ccccc3F)CC2)C1 (configuration not stated)	i	i	i	-2	i	1.4	/	/	/	/	/
CCOC(=O)c1c(NC(=O)CSc2nnc(C)s2)sc2c1CCCCC2	i	-9.4*	-9.8*	-1	i	0.1	37%*	i	48%*	121*	0.16*
CCOC(=O)c1sc(-c2ccc(OC)cc2)cc1NC(C)=O	i	i	i	-2	i	0.3	i	i	i	/	/
O=C(NCCc1ccccc1)c1n[nH]c(=O)c2ccccc12	i	i	i	-10	i	-2	/	/	/	/	/
CCOC(=O)C1CCN(C(=O)c2cc3c(C)cc(C)cc3[nH]2)CC1	i	i	i	-3	i	-1.6	/	/	/	/	/
CCNC(=S)NNC(=O)c1cccn(Cc2ccc(Cl)cc2Cl)c1=O	i	i	i	-19	i	0.31	/	/	/	/	/
CCOC(=O)c1c(S(=O)(=O)Nc2ccc(F)cc2C)c(C)n(C)c1C	i	-14*	-9.5*	-1	i	0.1	64%*	i	26%*	116*	i
COCCn1c(SCc2ccc(OC)c(F)c2)nc2ccccc2c1=O	i	-16*	-12*	-15	i	0.01	79%*	i	64%*	106*	i
O=C(CC(c1ccc(F)cc1)c1ccco1)Nc1nccs1 (configuration not stated)	i	-8.1*	-11*	-7	i	0.22	32%*	i	34%*	110*	0.16*
Cc1sc2nc(C3CC3)nc(N3CCN(C(=O)c4ccc(F)cc4)CC3)c2c1C	i	-14*	-13*	-7	i	1.1	29%*	i	28%*	92*	i
N#CCCN(C(=O)CN1CCN(S(=O)(=O)c2ccc(Cl)s2)CC1)c1ccc(F)cc1	/	/	i	/	/	/	/	/	/	/	/
CCOC(=O)Cc1c(C)nc2c(-c3ccc(OC)cc3)c(C)nn2c1C	i	i	i	-10	i	2	i	i	i	/	/
Cc1ccc(N2C(=O)N(CC(=O)Nc3cc(C)cc(C)c3)C(=O)C2C)cc1 (configuration not stated)	i	i	i	-15	i	-0.27	/	/	/	/	/
CC1=Nc2cc(C(=O)N3CCCCC3)ccc2Sc2ccc(C)cc21	i	i	i	-11	i	-1.1	i	i	i	/	/
CCN(C(=O)c1c(-c2ccccc2Cl)noc1C)C1CCCCC1	i	-9.1*	-12*	-10	i	-3	50%*	i	33%*	107*	i
CCN(CC)CCNC(=O)c1ccc(NC(=O)c2ccc3c(c2)CCC3)cc1	i	i	i	-5	i	1	/	/	/	/	/
O=C(Nc1ccc(O)c(-c2nc3ccccc3o2)c1)C1(c2ccccc2)CCCC1	i	-12*	-9.6*	-14	i	-1	40%*	i	i	100*	i
CC(=O)c1nnn(-c2nc(N)nc(N(c3ccccc3)c3ccccc3)n2)c1C	i	i	i	-8	i	-1.2	/	/	/	/	/
CCn1c(SCC(=O)c2cc(C)ccc2C)nc2cc(S(=O)(=O)N3CCOCC3)ccc21	i	i	i	-15	i	-2.6	i	i	i	/	/
COc1ccccc1NC(=O)CC(c1ccc(F)cc1)c1ccco1 (configuration not stated)	i	-10*	i	-10	i	-0.25	36%*	i	30%*	121*	0.15*
COc1ccc(-c2csc(NC(=O)CS(=O)(=O)c3ccccc3)n2)cc1	i	i	i	-19	i	-0.78	/	/	/	/	/
COc1ccccc1C(=O)NC(=O)CSc1nnc2ccccn12	/	/	i	/	/	/	/	/	/	/	/
Cc1ccc(NC(=O)CN(c2ccc(Cl)cc2)S(=O)(=O)c2cc([N+](=O)[O-])ccc2Cl)c(C)c1	i	-14*	-15*	-7	i	-1.7	62%*	i	36%*	115*	i
